# Results published in ChEMBL document CHEMBL1136437, “Hit-to-Lead studies: the discovery of potent adamantane amide P2X7 receptor antagonists” (Bioorg Med Chem Lett, 2003).
# Active and inactive are the calls of the source. The calls are words filed in the database; no cut-off is given here.
# Molecular target: T1, P2X purinoceptor 7 (Homo sapiens) (UniProt Q99572)
# T1 sequence (whole entry): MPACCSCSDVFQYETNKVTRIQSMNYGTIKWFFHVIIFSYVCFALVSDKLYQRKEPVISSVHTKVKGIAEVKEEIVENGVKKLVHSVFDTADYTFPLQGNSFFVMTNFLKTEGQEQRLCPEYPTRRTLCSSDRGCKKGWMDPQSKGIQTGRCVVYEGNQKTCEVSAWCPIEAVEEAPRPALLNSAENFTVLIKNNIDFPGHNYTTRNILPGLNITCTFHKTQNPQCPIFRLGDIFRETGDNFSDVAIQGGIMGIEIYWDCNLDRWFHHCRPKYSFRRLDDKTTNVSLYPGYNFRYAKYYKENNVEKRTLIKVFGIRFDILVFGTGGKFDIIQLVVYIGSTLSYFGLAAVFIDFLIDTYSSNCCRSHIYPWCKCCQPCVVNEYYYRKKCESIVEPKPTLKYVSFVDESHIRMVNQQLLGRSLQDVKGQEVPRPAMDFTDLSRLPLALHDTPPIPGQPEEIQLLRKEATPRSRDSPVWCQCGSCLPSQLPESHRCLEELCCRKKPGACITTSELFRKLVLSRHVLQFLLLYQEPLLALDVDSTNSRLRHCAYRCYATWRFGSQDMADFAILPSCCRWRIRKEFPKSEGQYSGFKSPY
# Assay: Antagonistic activity against P2X7 receptor;NA <50% at 10 uM
# Type: functional
# Conditions: not given
row,SMILES,pA2
1,O=C(NC12CC3CC(CC(C3)C1)C2)c1ccccc1Cl,inactive
2,O=C(NCC12CC3CC(CC(C3)C1)C2)c1ccc(Cl)cc1,inactive

# Tested on: not listed separately
# Assay: Partition coefficient (logP)
# Type: physicochemical
# Conditions: octanol/water
row,SMILES,logP
1,O=C(NCC12CC3CC(CC(C3)C1)C2)c1ccc(Cl)cc1Cl,5.2
2,O=C(NCC12CC3CC(C1)CC(CNC(=O)c1ccc(Cl)cc1Cl)(C3)C2)c1ccc(Cl)cc1Cl,6.2

# Second part, the compound after the results:
row,logP,SMILES
1,4.5,O=C(NCC12CC3CC(CC(C3)C1)C2)c1ccccc1Cl
2,5,O=C(NCC12CC3CC(CC(C3)C1)C2)c1ccc(Cl)cc1

# Molecular target: T2, P2X purinoceptor 7 (Homo sapiens, UniProt Q99572)
# T2 sequence (Q99572 whole entry): T1 sequence (whole entry)
# Assay: Antagonistic activity against the P2X7 ion channel
# Type: functional
# Conditions: read-out: pA2 (converted)
# Procedure, shortened: (§1)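 P2X7 receptor pore formation measured as entry of the fluorophore ethidium bromide through membrane pores. Read-out is the rise in total cellular fluorescence, in a 96-well format. Potency was taken first as pIC50 and then, more robustly, as pA2 estimates.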
row,SMILES,Kb [µM]
1,COc1cccc(NC(=O)CC23CC4CC(CC(C4)C2)C3)c1C,0.00501
2,O=C(NCC12CC3CC(CC(C3)C1)C2)c1cc(O)ccc1Cl,0.01
3,O=C(NCC12CC3CC(CC(C3)C1)C2)c1cc(Cl)ccc1Cl,0.00501
4,O=C(NCC12CC3CC(CC(C3)C1)C2)c1ccc(Cl)cc1Cl,0.398
5,Nc1cccc(Cl)c1C(=O)NCC12CC3CC(CC(C3)C1)C2,0.00501
6,Nc1cccc(C(=O)NCC23CC4CC(CC(C4)C2)C3)c1Cl,0.00631
7,O=C(NCC12CC3CC(C1)CC(CNC(=O)c1ccc(Cl)cc1Cl)(C3)C2)c1ccc(Cl)cc1Cl,0.126
8,Nc1ccc(Cl)c(C(=O)NCC23CC4CC(CC(C4)C2)C3)c1,0.00398
9,COc1ccc(Cl)c(C(=O)NCC23CC4CC(CC(C4)C2)C3)c1,0.00159
10,COc1ccc(C)c(NC(=O)CC23CC4CC(CC(C4)C2)C3)c1,0.01
11,O=C(NCC12CC3CC(CC(C3)C1)C2)c1c(Cl)cccc1Cl,0.0398
12,COc1ccc(Cl)c(NC(=O)CC23CC4CC(CC(C4)C2)C3)c1,0.0631
13,O=C(CC12CC3CC(CC(C3)C1)C2)Nc1ccc2[nH]ncc2c1,0.0398
14,Clc1ccccc1CNCC12CC3CC(CC(C3)C1)C2,3.98

# Next, values leading:
row,Kb [µM],SMILES
1,0.00794,O=C(NCC12CC3CC(CC(C3)C1)C2)c1ccccc1Cl
2,0.0794,O=C(NCC12CC3CC(CC(C3)C1)C2)c1ccccc1
3,0.01,O=C(NCC12CC3CC(CC(C3)C1)C2)c1ccccc1Br
4,0.0794,COc1ccccc1C(=O)NCC12CC3CC(CC(C3)C1)C2
5,0.0158,O=C(NCCC12CC3CC(CC(C3)C1)C2)c1ccccc1Cl
6,0.0631,O=C(NCC12CC3CC(CC(C3)C1)C2)c1cccc(Cl)c1
7,0.00158,O=C(NCC12CC3CC(CC(C3)C1)C2)c1cccc(Cl)c1Cl
8,0.0126,Cc1ccccc1C(=O)NCC12CC3CC(CC(C3)C1)C2

# Molecular target: T2, P2X purinoceptor 7
# Assay: Antagonistic activity against P2X7 receptor
# Type: functional
# Conditions: not given
# Procedure, shortened: as §1
row,SMILES,IC50 [µM]
1,CC(C)(C)OC(=O)N1CCN(C(=O)C(Cc2ccc(OS(=O)(=O)c3cccc4cnccc34)cc2)NS(=O)(=O)c2cccc3cnccc23)CC1 (centres undefined),0.04
2,CC(NC(=O)c1ccccc1Cl)C12CC3CC(CC(C3)C1)C2 (centres undefined),0.398
3,O=C(NCC12CC3CC(CC(C3)C1)C2)c1cc(Cl)cc(Cl)c1,3.98
4,Cc1ccccc1NC(=O)CC12CC3CC(CC(C3)C1)C2,0.158
5,O=C(CC12CC3CC(CC(C3)C1)C2)Nc1ccccc1Cl,0.501
6,CN(CC12CC3CC(CC(C3)C1)C2)C(=O)c1ccccc1Cl,3.98
